{"source": "ChEMBL document CHEMBL1151481", "about": "“Cytotoxic polyprenylated xanthones from the resin of Garcinia hanburyi” (J Nat Prod, 2009)", "test_system": "HeLa", "test": "Cytotoxicity against human HeLa cells after […] by MTT assay", "type": "functional, cell-based", "outline": "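MTT read-out on HeLa cells, with an adriamycin positive control. Each determination was run in triplicate and reported as mean ± SEM. The 50% inhibitory concentration was obtained by interpolating concentration–inhibition curves.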", "data": [{"smiles": "C=C(C)C1CCC2(C)CC1c1c(O)c3c(c(CC=C(C)C)c1O2)O[C@]12C(=C[C@]4(OC)C[C@H]1C(C)(C)O[C@@]2(C/C=C(/C)C(=O)O)C4=O)C3=O", "note": "(stereo partly specified)", "values": [{"measurement": "IC50", "setting": "Homo sapiens, HeLa", "value": 0.91, "unit": "µM"}]}, {"smiles": "CO[C@]12C=C3C(=O)c4c(O)c5c(c(CC=C(C)C)c4O[C@@]34[C@@H](C1)C(C)(C)O[C@@]4(C/C=C(/C)C(=O)O)C2=O)O[C@@](C)(CCC=C(C)C)C=C5", "values": [{"measurement": "IC50", "setting": "Homo sapiens, HeLa", "value": 0.85, "unit": "µM"}]}, {"smiles": "CO[C@]12C=C3C(=O)c4c(O)c5c(c(CC=C(C)C)c4O[C@@]34[C@@H](C1)C(C)(C)O[C@@]4(C/C=C(/C)CO)C2=O)OC(C)(C)C=C5", "values": [{"measurement": "IC50", "setting": "Homo sapiens, HeLa", "value": 1.21, "unit": "µM"}]}, {"smiles": "CC(C)=CCC/C(C)=C/Cc1c(O)c(CC=C(C)C)c2c(c1O)C(=O)C1C=CCC3C(C)(C)OC4(CC=C(C)C(=O)O4)C13O2", "note": "(stereo unspecified)", "values": [{"measurement": "IC50", "setting": "Homo sapiens, HeLa", "value": 8.68, "unit": "µM"}]}, {"smiles": "COC(=O)/C(C)=C\\C[C@@]12OC(C)(C)[C@@H]3C[C@@H](CC4C(=O)c5c(O)c6c(c(CC=C(C)C)c5O[C@]431)OC(C)(C)C=C6)C2=O", "note": "(stereo partly specified)", "values": [{"measurement": "IC50", "setting": "Homo sapiens, HeLa", "value": 111, "unit": "µM"}]}, {"smiles": "CC(C)=CCc1c2c(c(O)c3c1O[C@]14C(C3=O)[C@@H](O)[C@@H]3C[C@H]1C(C)(C)O[C@@]4(C/C=C(/C)C(=O)O)C3=O)C=CC(C)(C)O2", "note": "(stereo partly specified)", "values": [{"measurement": "IC50", "setting": "Homo sapiens, HeLa", "value": 1.71, "unit": "µM"}]}, {"smiles": "CO[C@]12C=C3C(=O)c4c(O)c5c(c(CC=C(C)C)c4O[C@@]34[C@@H](C1)C(C)(C)O[C@@]4(C/C=C(/C)C(=O)O)C2=O)O[C@](C)(CCC=C(C)C)C=C5", "values": [{"measurement": "IC50", "setting": "Homo sapiens, HeLa", "value": 0.93, "unit": "µM"}]}, {"smiles": "CC(C)=CCC/C(C)=C/COc1cc(O)c2c(c1CC=C(C)C)O[C@]13C(=C[C@@H]4C[C@H]1C(C)(C)O[C@@]3(CC=C(C)C)C4=O)C2=O", "values": [{"measurement": "IC50", "setting": "Homo sapiens, HeLa", "value": 4.09, "unit": "µM"}]}, {"smiles": "CC(C)=CCC/C(C)=C/Cc1c(O)c(CC=C(C)C)c2c(c1O)C(=O)C1C(O)[C@@H]3C[C@H]4C(C)(C)O[C@@](C/C=C(/C)C(=O)O)(C3=O)[C@@]14O2", "note": "(stereo partly specified)", "values": [{"measurement": "IC50", "setting": "Homo sapiens, HeLa", "value": 5.08, "unit": "µM"}]}, {"smiles": "CC(C)=CCCC1(C)C=Cc2c(O)c3c(c(CC=C(C)C)c2O1)O[C@]12C(C3=O)C(O)[C@@H]3C[C@H]1C(C)(C)O[C@@]2(C/C=C(/C)C(=O)O)C3=O", "note": "(stereo in doubt; 13)", "values": [{"measurement": "IC50", "setting": "Homo sapiens, HeLa", "value": 0.64, "unit": "µM"}]}, {"smiles": "CC(C)=CCCC1(C)C=Cc2c(O)c3c(c(CC=C(C)C)c2O1)O[C@]12C(C3=O)C(O)[C@@H]3C[C@H]1C(C)(C)O[C@@]2(C/C=C(/C)C(=O)O)C3=O", "note": "(stereo in doubt; 14)", "values": [{"measurement": "IC50", "setting": "hela", "value": 0.63, "unit": "µM"}]}, {"smiles": "COc1cccc2c1C(=O)c1c(O)c3c(c(O)c1C2=O)C[C@@](O)(C(=O)CO)C[C@@H]3O[C@H]1C[C@H](N)[C@H](O)[C@H](C)O1", "note": "[DOXORUBICIN]", "values": [{"measurement": "IC50", "setting": "Homo sapiens, HeLa", "value": 0.41, "unit": "µM"}]}, {"smiles": "CC(C)=CCc1c2c(c(O)c3c1OC(C)(C)C1CCC(C)=CC31)C(=O)C1=C[C@@H]3C[C@H]4C(C)(C)O[C@@](C/C=C(/C)C(=O)O)(C3=O)[C@@]14O2", "note": "(stereo partly specified) [GAMBOGEFIC ACID]", "values": [{"measurement": "IC50", "setting": "Homo sapiens, HeLa", "value": 0.56, "unit": "µM"}]}, {"smiles": "CC(C)=CCC/C(C)=C/Cc1c(O)c2c(c3c1O[C@@H](C(C)(C)O)C3)O[C@]13C(=C[C@@H]4C[C@H]1C(C)(C)O[C@@]3(C/C=C(/C)C(=O)O)C4=O)C2=O", "note": "[GAMBOGENIFIC ACID]", "values": [{"measurement": "IC50", "setting": "Homo sapiens, HeLa", "value": 1.79, "unit": "µM"}]}, {"smiles": "CC(C)=CCC[C@]1(C)C=Cc2c(O)c3c(c(CC=C(C)C)c2O1)O[C@]12C(=C[C@@H]4C[C@H]1C(C)(C)O[C@@]2(C/C=C(/C)C(=O)O)C4=O)C3=O", "note": "[GAMBOGIC ACID]", "values": [{"measurement": "IC50", "setting": "Homo sapiens, HeLa", "value": 0.7, "unit": "µM"}]}, {"smiles": "CC(C)=CCc1c2c(c(O)c3c1O[C@]14C(=C[C@@H]5C[C@H]1C(C)(C)O[C@@]4(C/C=C(/C)C(=O)O)C5=O)C3=O)C=CC(C)(CC/C=C/C(C)(C)O)O2", "note": "(stereo partly specified) [OXYGAMBOGIC ACID]", "values": [{"measurement": "IC50", "setting": "Homo sapiens, HeLa", "value": 1.91, "unit": "µM"}]}]}
